Test results from ChEMBL document CHEMBL2062435, “Synthesis and in vitro antibacterial activity of gemifloxacin derivatives containing a substituted benzyloxime moiety” (2012).

How the values were obtained:
Assay type in all cases: functional
[1] = test system: Staphylococcus epidermidis; experiment: Ratio of gemifloxacin MIC to compound MIC for extended spectrum beta-lactamases-producing methicillin-sensitive Staphylococcus epidermidis 10-13 after 18-24 hrs by two-fold serial dilution method
Staphylococcus aureus [2] = experiment: Ratio of gemifloxacin MIC to compound MIC for extended spectrum beta-lactamases-producing methicillin-sensitive Staphylococcus aureus 10-14 after 18-24 hrs by two-fold serial dilution method
Staphylococcus aureus [3] = experiment: Antimicrobial activity against methicillin-resistant Staphylococcus aureus clinical isolate after 18-24 hrs by two-fold serial dilution method
Summary of the method: (§1)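 Agar twofold serial dilution MIC against clinical isolates. MIC was taken as the lowest concentration giving complete inhibition of bacterial growth after incubation at 35 °C for 18-24 h.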

[4] = test system: Staphylococcus epidermidis; experiment: Antimicrobial activity against extended spectrum beta-lactamases-producing methicillin-resistant Staphylococcus epidermidis 10-10 after 18-24 hrs by two-fold serial dilution method; summary of the method: as §1
Pseudomonas aeruginosa [5] = experiment: Antimicrobial activity against extended spectrum beta-lactamases-producing Pseudomonas aeruginosa 10-20 after 18-24 hrs by two-fold serial dilution method
Summary of the method: (§2)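 Agar-medium twofold serial dilution against Gram-positive and Gram-negative strains; MIC taken as the lowest compound concentration giving complete inhibition of bacterial growth after incubation at 35 °C for 18-24 h.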

Escherichia coli [6] = experiment: Antimicrobial activity against extended spectrum beta-lactamases-producing Escherichia coli 10-4 after 18-24 hrs by two-fold serial dilution method; summary of the method: as §2
[7] = test system: Staphylococcus epidermidis; experiment: Ratio of levofloxacin MIC to compound MIC for extended spectrum beta-lactamases-producing methicillin-sensitive Staphylococcus epidermidis 10-15 after 18-24 hrs by two-fold serial dilution method
Summary of the method: (§3)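 MICs were determined by the standard twofold serial dilution method on agar media against the test strains, with levofloxacin run as a reference. MIC is the lowest concentration giving complete inhibition of bacterial growth after 18–24 h incubation at 35 °C. The ratio is levofloxacin MIC divided by test-compound MIC.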

Staphylococcus aureus [8] = experiment: Ratio of gemifloxacin MIC to compound MIC for Staphylococcus aureus ATCC […] after 18-24 hrs by two-fold serial dilution method
Enterococcus faecalis [9] = experiment: Ratio of levofloxacin MIC to compound MIC for Enterococcus faecalis 10-5 after 18-24 hrs by two-fold serial dilution method
Escherichia coli [10] = experiment: Antimicrobial activity against extended spectrum beta-lactamases-producing Escherichia coli 10-3 after 18-24 hrs by two-fold serial dilution method; summary of the method: as §2
[11] = test system: Staphylococcus epidermidis; experiment: Antimicrobial activity against extended spectrum beta-lactamases-producing methicillin-resistant Staphylococcus epidermidis 10-13 after 18-24 hrs by two-fold serial dilution method; summary of the method: as §1
Staphylococcus aureus [12] = experiment: Antimicrobial activity against extended spectrum beta-lactamases-producing methicillin-resistant Staphylococcus aureus 10-11 after 18-24 hrs by two-fold serial dilution method; summary of the method: as §1
Escherichia coli [13] = experiment: Antimicrobial activity against Escherichia coli 10-3 after 18-24 hrs by two-fold serial dilution method; summary of the method: as §2
Staphylococcus aureus [14] = experiment: Antimicrobial activity against extended spectrum beta-lactamases-producing methicillin-sensitive Staphylococcus aureus 10-14 after 18-24 hrs by two-fold serial dilution method; summary of the method: as §2
Enterococcus faecium [15] = experiment: Ratio of gemifloxacin MIC to compound MIC for Enterococcus faecium 10-5 after 18-24 hrs by two-fold serial dilution method
Enterococcus faecium [16] = experiment: Ratio of levofloxacin MIC to compound MIC for Enterococcus faecium 10-9 after 18-24 hrs by two-fold serial dilution method
[17] = test system: Staphylococcus epidermidis; experiment: Ratio of levofloxacin MIC to compound MIC for extended spectrum beta-lactamases-producing methicillin-sensitive Staphylococcus epidermidis 10-13 after 18-24 hrs by two-fold serial dilution method; summary of the method: as §3
Klebsiella pneumoniae [18] = experiment: Antimicrobial activity against Klebsiella pneumoniae 10-3 after 18-24 hrs by two-fold serial dilution method; summary of the method: as §2
Klebsiella pneumoniae [19] = experiment: Antimicrobial activity against extended spectrum beta-lactamases-producing Klebsiella pneumoniae 10-2 after 18-24 hrs by two-fold serial dilution method; summary of the method: as §2
Enterococcus faecalis [20] = experiment: Ratio of levofloxacin MIC to compound MIC for Enterococcus faecalis 10-7 after 18-24 hrs by two-fold serial dilution method
Staphylococcus aureus [21] = experiment: Ratio of levofloxacin MIC to compound MIC for extended spectrum beta-lactamases-producing methicillin-sensitive Staphylococcus aureus 10-14 after 18-24 hrs by two-fold serial dilution method; summary of the method: as §3
Streptococcus pneumoniae [22] = experiment: Antimicrobial activity against extended spectrum beta-lactamases-producing Streptococcus pneumoniae 10-1 after 18-24 hrs by two-fold serial dilution method; summary of the method: as §2
Staphylococcus aureus [23] = experiment: Ratio of gemifloxacin MIC to compound MIC for extended spectrum beta-lactamases-producing methicillin-sensitive Staphylococcus aureus 10-13 after 18-24 hrs by two-fold serial dilution method
Enterococcus faecalis [24] = experiment: Ratio of gemifloxacin MIC to compound MIC for Enterococcus faecalis 10-7 after 18-24 hrs by two-fold serial dilution method
[25] = test system: Staphylococcus epidermidis; experiment: Ratio of gemifloxacin MIC to compound MIC for extended spectrum beta-lactamases-producing methicillin-sensitive Staphylococcus epidermidis 10-11 after 18-24 hrs by two-fold serial dilution method
[26] = test system: Staphylococcus epidermidis; experiment: Antimicrobial activity against extended spectrum beta-lactamases-producing methicillin-sensitive Staphylococcus epidermidis 10-13 after 18-24 hrs by two-fold serial dilution method; summary of the method: as §2
Pseudomonas aeruginosa [27] = experiment: Antimicrobial activity against extended spectrum beta-lactamases-producing Pseudomonas aeruginosa 10-5 after 18-24 hrs by two-fold serial dilution method; summary of the method: as §2
Streptococcus pneumoniae [28] = experiment: Ratio of gemifloxacin MIC to compound MIC for extended spectrum beta-lactamases-producing Streptococcus pneumoniae 10-4 after 18-24 hrs by two-fold serial dilution method
Pseudomonas aeruginosa [29] = experiment: Antimicrobial activity against Pseudomonas aeruginosa 10-12 after 18-24 hrs by two-fold serial dilution method; summary of the method: as §2
Enterococcus faecalis [30] = experiment: Antimicrobial activity against Enterococcus faecalis 10-5 after 18-24 hrs by two-fold serial dilution method; summary of the method: as §2
[31] = test system: Staphylococcus epidermidis; experiment: Antimicrobial activity against methicillin-resistant Staphylococcus epidermidis clinical isolate after 18-24 hrs by two-fold serial dilution method
Streptococcus pneumoniae [32] = experiment: Ratio of gemifloxacin MIC to compound MIC for extended spectrum beta-lactamases-producing Streptococcus pneumoniae 10-1 after 18-24 hrs by two-fold serial dilution method
Klebsiella pneumoniae [33] = experiment: Antimicrobial activity against extended spectrum beta-lactamases-producing Klebsiella pneumoniae 10-3 after 18-24 hrs by two-fold serial dilution method; summary of the method: as §2
Staphylococcus aureus [34] = experiment: Ratio of levofloxacin MIC to compound MIC for extended spectrum beta-lactamases-producing methicillin-sensitive Staphylococcus aureus 10-13 after 18-24 hrs by two-fold serial dilution method; summary of the method: as §3
Staphylococcus aureus [35] = experiment: Antimicrobial activity against extended spectrum beta-lactamases-producing methicillin-sensitive Staphylococcus aureus 10-13 after 18-24 hrs by two-fold serial dilution method; summary of the method: as §2
Enterococcus faecalis [36] = experiment: Ratio of gemifloxacin MIC to compound MIC for Enterococcus faecalis 10-6 after 18-24 hrs by two-fold serial dilution method
Staphylococcus aureus [37] = experiment: Antimicrobial activity against extended spectrum beta-lactamases-producing methicillin-resistant Staphylococcus aureus 10-15 after 18-24 hrs by two-fold serial dilution method; summary of the method: as §1
[38] = test system: Staphylococcus epidermidis; experiment: Antimicrobial activity against extended spectrum beta-lactamases-producing methicillin-sensitive Staphylococcus epidermidis 10-15 after 18-24 hrs by two-fold serial dilution method; summary of the method: as §2
[39] = test system: Staphylococcus epidermidis; experiment: Antimicrobial activity against extended spectrum beta-lactamases-producing methicillin-sensitive Staphylococcus epidermidis 10-11 after 18-24 hrs by two-fold serial dilution method; summary of the method: as §2
Staphylococcus aureus [40] = experiment: Antimicrobial activity against Staphylococcus aureus ATCC […] after 18-24 hrs by two-fold serial dilution method; summary of the method: as §2
Enterococcus faecium [41] = experiment: Antimicrobial activity against Enterococcus faecium 10-9 after 18-24 hrs by two-fold serial dilution method; summary of the method: as §2

SMILES: COc1ccc(OC)c(CO/N=C2\CN(c3nc4c(cc3F)c(=O)c(C(=O)O)cn4C3CC3)CC2CN)c1.CS(=O)(=O)O (racemic)
- Ratio [1]: 2
- Ratio (Staphylococcus aureus [2]): 2
- MIC50 (Staphylococcus aureus [3]): 0.5 µg/mL
- MIC90 (Staphylococcus aureus [3]): 1 µg/mL
- MIC [4]: 0.25 µg/mL
- MIC (Pseudomonas aeruginosa [5]): > 128 µg/mL
- MIC (Escherichia coli [6]): > 128 µg/mL
- Ratio [7]: 8
- Ratio (Staphylococcus aureus [8]): 2
- Ratio (Enterococcus faecalis [9]): 8
- MIC (Escherichia coli [10]): > 128 µg/mL
- MIC [11]: 0.25 µg/mL
- MIC (Staphylococcus aureus [12]): 1 µg/mL
- MIC (Escherichia coli [13]): > 128 µg/mL
- MIC (Staphylococcus aureus [14]): 0.03 µg/mL
- Ratio (Enterococcus faecium [15]): 2
- Ratio (Enterococcus faecium [16]): 8
- Ratio [17]: 8
- MIC (Klebsiella pneumoniae [18]): > 128 µg/mL
- MIC (Klebsiella pneumoniae [19]): > 128 µg/mL
- Ratio (Enterococcus faecalis [20]): 8
- Ratio (Staphylococcus aureus [21]): 8
- MIC (Streptococcus pneumoniae [22]): 0.06 µg/mL
- Ratio (Staphylococcus aureus [23]): 2
- Ratio (Enterococcus faecalis [24]): 2
- Ratio [25]: 2
- MIC [26]: 0.03 µg/mL
- MIC (Pseudomonas aeruginosa [27]): > 128 µg/mL
- Ratio (Streptococcus pneumoniae [28]): 2
- MIC (Pseudomonas aeruginosa [29]): > 128 µg/mL
- MIC (Enterococcus faecalis [30]): 0.25 µg/mL
- MIC50 [31]: 0.25 µg/mL
- MIC90 [31]: 4 µg/mL
- Ratio (Streptococcus pneumoniae [32]): 2
- MIC (Klebsiella pneumoniae [33]): > 128 µg/mL
- Ratio (Staphylococcus aureus [34]): 8
- MIC (Staphylococcus aureus [35]): 0.03 µg/mL
- Ratio (Enterococcus faecalis [36]): 2
- MIC (Staphylococcus aureus [37]): 0.125 µg/mL
- MIC [38]: 4 µg/mL
- MIC [39]: 0.25 µg/mL
- MIC (Staphylococcus aureus [40]): < 0.008 µg/mL
- MIC (Enterococcus faecium [41]): 4 µg/mL
